Values after ≈ are worked out from the molar mass of the structure shown.
What was measured:
CV-1 = experiment: Chemotherapeutic index in CV-1 cells (chemotherapeutic index=50% cytotoxic dose/50% effective dose).; type: functional, Cercopithecidae
Procedure, shortened: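 Index = 50% cytotoxic dose / 50% plaque-inhibition dose. For cytotoxicity, 200 cells/mL in suspension were mixed with 10% FBS MEM carrying serial compound dilutions and incubated 7 days at 37 °C under 5% CO2. Colonies were stained with 1% crystal violet and counted, and the 50% cytotoxic dose was read from the dose-response curve.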

Poliovirus 1 = experiment: microbe, parasite or virus in culture; type: functional; conditions: Enterovirus C; read-out: ED50 (the source's name)
Enterovirus [1] = experiment: Antiviral activity against rhinovirus 1A using plaque-inhibition assay; type: functional; conditions: read-out: ED50 (the source's name)
Procedure, shortened: (§1)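 Plaque reduction: confluent monolayers were infected with 100-200 PFU. Hela (Ohio) cells were used for rhinoviruses 10 and 1A and coxsackieviruses B4 and A9, CV-1 for poliovirus type 1 Mahoney, and LLC-MK2 for enterovirus 70. Cells were overlaid with 2.0% agar in MEM plus 4% FBS containing serial compound concentrations. Incubation was 37 °C for polio/coxsackie and 33 °C for rhino/enterovirus, with a neutral red (0.004%) second overlay. ED50 was taken from the dose-response curve.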

Enterovirus [2] = experiment: Antiviral activity against rhinovirus 10 using plaque-inhibition assay; type: functional; conditions: read-out: ED50 (the source's name); procedure, shortened: as §1
HeLa [3] = experiment: Antiviral activity was measured against Hela cells injected with coxsackie virus type B4; type: functional, Homo sapiens; procedure, shortened: as §1
HeLa [4] = experiment: Antiviral activity was measured against Hela cells injected with rhinovirus 10; type: functional, Homo sapiens
Procedure, shortened: (§2)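 Rhinovirus spectrum in Hela cells: infected cultures were kept 3 days at 33 °C, stained with crystal violet and examined microscopically for cytopathic effect. The end point was 50% inhibition.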

HeLa [5] = experiment: Antiviral activity was measured against Hela cells injected with rhinovirus 19; type: functional, Homo sapiens; procedure, shortened: as §2
HeLa [6] = experiment: Antiviral activity was measured against Hela cells injected with rhinovirus 1A; type: functional, Homo sapiens; procedure, shortened: as §2
LLC-MK2 = experiment: Antiviral activity was measured against LLC-MK2 cells injected with enterovirus 70; type: functional, Cercopithecidae; procedure, shortened: as §1

SMILES	Chemotherapeutic index (CV-1)	EC50 (Poliovirus 1)	further results
CCCc1ccc(NC(=O)c2ccc(NS(=O)(=O)N(C)C)cc2)cc1	6	0.16 µg/mL (≈ 0.443 µM)	EC50 (Enterovirus [1]): 0.15 µg/mL (≈ 0.415 µM)
CC(C)S(=O)(=O)Nc1cccc(C(=O)Nc2cccc(CO)c2)c1		> 50 µg/mL	
CN(C)S(=O)(=O)Nc1cccc(C(=O)Nc2ccccn2)c1		44 µg/mL (≈ 137 µM)	
CN(C)S(=O)(=O)Nc1cccc(/C(=N/O)c2cccc(CO)c2)c1	20	0.5 µg/mL (≈ 1.43 µM)	EC50 (Enterovirus [2]): 1.6 µg/mL (≈ 4.58 µM)
COC(=O)c1cccc(NC(=O)c2ccc(NS(=O)(=O)N(C)C)cc2)c1		1.2 µg/mL (≈ 3.18 µM)	
COc1ccc(/C(=N\O)c2cccc(NS(=O)(=O)N(C)C)c2)c(OC)c1	28	1 µg/mL (≈ 2.64 µM)	EC50 (Enterovirus [2]): 0.89 µg/mL (≈ 2.35 µM)
CN(C)S(=O)(=O)Nc1cccc(C(=O)Nc2ccc(C#N)cc2)c1		5 µg/mL (≈ 14.5 µM)	
CN(C)S(=O)(=O)Nc1cc(C(=O)Nc2ccccc2)ccc1Cl		10 µg/mL (≈ 28.3 µM)	
CC(C)S(=O)(=O)Nc1cccc(C(=O)Nc2cccc([N+](=O)[O-])c2)c1		> 25 µg/mL	
CC(C)S(=O)(=O)Nc1cccc(C(=O)Nc2cccc(O)c2)c1		25 µg/mL (≈ 74.8 µM)	
COc1ccc(/C(=N\O)c2cccc(NS(=O)(=O)N(C)C)c2)cc1	56	0.26 µg/mL (≈ 0.744 µM)	ED50 (HeLa [3]): 0.64 µg/mL (≈ 1.83 µM); ED50 (HeLa [4]): 0.26 µg/mL (≈ 0.744 µM); ED50 (HeLa [5]): 0.44 µg/mL (≈ 1.26 µM); ED50 (HeLa [6]): 0.29 µg/mL (≈ 0.83 µM); EC50 (Enterovirus [2]): 0.29 µg/mL (≈ 0.83 µM); ED50 (LLC-MK2): 0.75 µg/mL (≈ 2.15 µM)
CN(C)S(=O)(=O)Nc1cccc(/C(=N/O)c2ccccc2)c1	24	0.79 µg/mL (≈ 2.47 µM)	EC50 (Enterovirus [2]): 0.54 µg/mL (≈ 1.69 µM)
O=C(Nc1ccccc1)c1cccc(NS(=O)(=O)N2CCCC2)c1		6.4 µg/mL (≈ 18.5 µM)	
CN(C)S(=O)(=O)Nc1ccc(C(=O)Nc2cccc(Cl)c2)cc1		1.6 µg/mL (≈ 4.52 µM)	
CCCOc1ccc(NC(=O)c2ccc(NS(=O)(=O)N(C)C)cc2)cc1		0.7 µg/mL (≈ 1.85 µM)	
CC(C)Cc1ccc(NC(=O)c2ccc(NS(=O)(=O)N(C)C)cc2)cc1	7	0.16 µg/mL (≈ 0.426 µM)	EC50 (Enterovirus [1]): 0.13 µg/mL (≈ 0.346 µM)
COc1ccc(/C(=N\O)c2cccc(NS(=O)(=O)N(C)C)c2)cc1OC		0.55 µg/mL (≈ 1.45 µM)	
CN(C)S(=O)(=O)Nc1cccc(C(=O)Nc2cccc(Cl)c2)c1		1.5 µg/mL (≈ 4.24 µM)	
CN(C)S(=O)(=O)Nc1cccc(/C(=N/O)c2ccc(CO)cc2)c1	55	0.4 µg/mL (≈ 1.14 µM)	EC50 (Enterovirus [2]): 0.37 µg/mL (≈ 1.06 µM)
CC(C)S(=O)(=O)Nc1cccc(C(=O)Nc2ccc(Cl)c(Cl)c2)c1		> 25 µg/mL	

SMILES	Chemotherapeutic index (CV-1)	EC50 (Poliovirus 1)	further results
CCCCCc1ccc(NC(=O)c2ccc(NS(=O)(=O)N(C)C)cc2)cc1	4	0.32 µg/mL (≈ 0.822 µM)	EC50 (Enterovirus [1]): 0.51 µg/mL (≈ 1.31 µM)
COc1ccc(/C(=N\O)c2cccc(NS(=O)(=O)C(C)C)c2)cc1	32	0.36 µg/mL (≈ 1.03 µM)	EC50 (Enterovirus [2]): 0.62 µg/mL (≈ 1.78 µM)
CN(C)S(=O)(=O)Nc1ccc(C(=O)Nc2ccc(Cl)cc2)cc1	220	0.5 µg/mL (≈ 1.41 µM)	EC50 (Enterovirus [1]): 0.32 µg/mL (≈ 0.904 µM)
COc1ccc(/C(=N/O)c2cccc(NS(=O)(=O)N(C)C)c2)cc1	3.4	7.6 µg/mL (≈ 21.8 µM)	EC50 (Enterovirus [2]): 5.4 µg/mL (≈ 15.5 µM)
CN(C)S(=O)(=O)Nc1cccc(C(=O)Nc2ccccc2)c1		4 µg/mL (≈ 12.5 µM)	
CC(C)S(=O)(=O)Nc1cccc(C(=O)Nc2cccc(Cl)c2)c1		1.5 µg/mL (≈ 4.25 µM)	
Cc1ccc(NS(=O)(=O)C(C)C)cc1C(=O)Nc1ccc(Cl)cc1		12 µg/mL (≈ 32.7 µM)	
COCc1ccc(/C(=N\O)c2cccc(NS(=O)(=O)C(C)C)c2)cc1	68	0.22 µg/mL (≈ 0.607 µM)	EC50 (Enterovirus [2]): 0.98 µg/mL (≈ 2.7 µM)
CC(C)S(=O)(=O)Nc1cccc(C(=O)NCc2ccccc2)c1		> 50 µg/mL	
Cc1cccc(NC(=O)c2ccc(NS(=O)(=O)N(C)C)cc2)c1		2.3 µg/mL (≈ 6.9 µM)	
COc1ccc(NC(=O)c2cccc(NS(=O)(=O)N(C)C)c2)cc1		4 µg/mL (≈ 11.4 µM)	
CC(C)c1ccc(NC(=O)c2ccc(NS(=O)(=O)N(C)C)cc2)cc1	10	0.21 µg/mL (≈ 0.581 µM)	EC50 (Enterovirus [1]): 0.1 µg/mL (≈ 0.277 µM)
Cc1ccc(NC(=O)c2ccc(NS(=O)(=O)N(C)C)cc2)cc1	370	0.54 µg/mL (≈ 1.62 µM)	EC50 (Enterovirus [1]): 0.38 µg/mL (≈ 1.14 µM)
CN(C)S(=O)(=O)Nc1cccc(/C(=N/O)c2ccc3c(c2)OCO3)c1		3.4 µg/mL (≈ 9.36 µM)	
CC(C)S(=O)(=O)Nc1cccc(C(=O)Nc2ccc(F)cc2)c1		4.2 µg/mL (≈ 12.5 µM)	
COCc1ccc(/C(=N\O)c2cccc(NS(=O)(=O)N(C)C)c2)cc1	28	0.25 µg/mL (≈ 0.688 µM)	EC50 (Enterovirus [2]): 0.36 µg/mL (≈ 0.991 µM)
CC(C)S(=O)(=O)Nc1cccc(C(=O)Nc2ccccc2)c1		7 µg/mL (≈ 22 µM)	
CC(C)S(=O)(=O)Nc1ccc(C(=O)Nc2ccc(C(F)(F)F)cc2)cc1		0.25 µg/mL (≈ 0.647 µM)	
CN(C)S(=O)(=O)Nc1cccc(C(=O)Nc2ccc(C(F)(F)F)cc2)c1		0.46 µg/mL (≈ 1.19 µM)	
